Assays:
Histone deacetylase = assay: Inhibition of HDAC in human HeLa cells using Ac-Arg-Gly-Lys(Ac)-AMC as fluorescent substrate after 20 mins by fluorescence assay; assay type: cell-based
MOLT-4 [1] = assay: Antiproliferative activity against human MOLT4 cells by SRB assay; assay type: functional
How it was run: (§1)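 Tested in the NCI in vitro human tumor cell line screen, run by the National Cancer Institute. Each compound was given at five concentrations (100, 10, 1.0, 0.1 and 0.01 μM). GI50 is the drug concentration that reduces growth of treated cells to half that of control cells during drug incubation, judged from the SRB signal.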

RPMI-8226 [2] = assay: Antiproliferative activity against human RPMI8226 cells by SRB assay; assay type: functional; how it was run: as §1
SR [3] = assay: Antiproliferative activity against human SR cells by SRB assay; assay type: functional
How it was run: (§2)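 Cell growth was tested in the NIH in vitro disease-oriented human tumor cell line screen, which NCI ran for these compounds. Compounds were tested at five concentrations (100, 10, 1.0, 0.1 and 0.01 μM), and growth was read by SRB signal. GI50 is the drug concentration that reduces growth of treated cells to half that of control cells during drug incubation.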

EKVX [4] = assay: Antiproliferative activity against human EKVX cells by SRB assay; assay type: functional; how it was run: as §1
HOP-62 [5] = assay: Antiproliferative activity against human HOP62 cells by SRB assay; assay type: functional; how it was run: as §1
NCI-H226 [6] = assay: Antiproliferative activity against human NCI-H226 cells by SRB assay; assay type: functional; how it was run: as §1
NCI-H23 [7] = assay: Antiproliferative activity against human NCI-H23 cells by SRB assay; assay type: functional; how it was run: as §1
NCI-H322M = assay: Antiproliferative activity against human NCI-H322M cells by SRB assay; assay type: functional; how it was run: as §1
NCI-H460 [8] = assay: Antiproliferative activity against human NCI-H460 cells by SRB assay; assay type: functional; how it was run: as §1
NCI-H522 [9] = assay: Antiproliferative activity against human NCI-H522 cells by SRB assay; assay type: functional; how it was run: as §1
HT-29 [10] = assay: Antiproliferative activity against human HT-29 cells by SRB assay; assay type: functional; how it was run: as §1
KM12 = assay: Antiproliferative activity against human KM12 cells by SRB assay; assay type: functional; how it was run: as §1
SF-268 = assay: Antiproliferative activity against human SF268 cells by SRB assay; assay type: functional; how it was run: as §1
SF-295 = assay: Antiproliferative activity against human SF295 cells by SRB assay; assay type: functional; how it was run: as §1
SF-539 [11] = assay: Antiproliferative activity against human SF539 cells by SRB assay; assay type: functional; how it was run: as §1
U-251 = assay: Antiproliferative activity against human U251 cells by SRB assay; assay type: functional; how it was run: as §2
Malme-3M [12] = assay: Antiproliferative activity against human MALME-3M cells by SRB assay; assay type: functional; how it was run: as §1
M14 [13] = assay: Antiproliferative activity against human M14 cells by SRB assay; assay type: functional; how it was run: as §1
MDA-MB-435 = assay: Antiproliferative activity against human MDA-MB-435 cells by SRB assay; assay type: functional; how it was run: as §1
SK-MEL-5 = assay: Antiproliferative activity against human SK-MEL-5 cells by SRB assay; assay type: functional; how it was run: as §1
UACC-62 [14] = assay: Antiproliferative activity against human UACC62 cells by SRB assay; assay type: functional; how it was run: as §2
IGROV-1 [15] = assay: Antiproliferative activity against human IGROV1 cells by SRB assay; assay type: functional; how it was run: as §1
OVCAR-3 = assay: Antiproliferative activity against human OVCAR3 cells by SRB assay; assay type: functional; how it was run: as §1
OVCAR-5 = assay: Antiproliferative activity against human OVCAR5 cells by SRB assay; assay type: functional; how it was run: as §1
SK-OV-3 [16] = assay: Antiproliferative activity against human SKOV3 cells by SRB assay; assay type: functional; how it was run: as §1
ACHN [17] = assay: Antiproliferative activity against human ACHN cells by SRB assay; assay type: functional; how it was run: as §1
PC-3 = assay: Antiproliferative activity against human PC3 cells by SRB assay; assay type: functional; how it was run: as §1
MCF7 [18] = assay: Antiproliferative activity against human MCF7 cells by SRB assay; assay type: functional; how it was run: as §1
MDA-MB-231 = assay: Antiproliferative activity against human MDA-MB-231 cells by SRB assay; assay type: functional; how it was run: as §1
[19] = Antiproliferative activity against human Hs 578T cells by SRB assay; assay type: functional; how it was run: as §1
BT-549 [20] = assay: Antiproliferative activity against human BT549 cells by SRB assay; assay type: functional; how it was run: as §1
HL-60(TB) = assay: Cytotoxicity against human HL-60(TB) cells; assay type: cell-based
K562 = assay: Cytotoxicity against human K562 cells; assay type: cell-based
MOLT-4 [21] = assay: Cytotoxicity against human MOLT4 cells; assay type: cell-based
RPMI-8226 [22] = assay: Cytotoxicity against human RPMI8226 cells; assay type: cell-based
How it was run: (§3)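 Tested in the NCI in vitro disease-oriented human tumour cell line screen, with screening performed by NCI. Growth was read by SRB signal over the drug incubation period at five concentrations: 100, 10, 1.0, 0.1 and 0.01 μM. GI50 is the concentration that reduces growth of treated cells to half that of control cells.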

SR [23] = assay: Cytotoxicity against human SR cells; assay type: cell-based
How it was run: (§4)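 Screened by NCI in its in vitro disease-oriented human tumour cell line panel. Compounds tested at five concentrations (100, 10, 1.0, 0.1 and 0.01 μM). Growth read by sulforhodamine B (SRB) signal. GI50 is the concentration reducing growth of treated cells to half that of control cells during the drug incubation.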

A549 = assay: Cytotoxicity against human A549 cells; assay type: cell-based; how it was run: as §3
EKVX [24] = assay: Cytotoxicity against human EKVX cells; assay type: cell-based; how it was run: as §3
HOP-62 [25] = assay: Cytotoxicity against human HOP62 cells; assay type: cell-based; how it was run: as §3
NCI-H226 [26] = assay: Cytotoxicity against human NCI-H226 cells; assay type: cell-based
NCI-H23 [27] = assay: Cytotoxicity against human NCI-H23 cells; assay type: cell-based
NCI-H460 [28] = assay: Cytotoxicity against human NCI-H460 cells; assay type: cell-based
NCI-H522 [29] = assay: Cytotoxicity against human NCI-H522 cells; assay type: cell-based; how it was run: as §3
HCT-15 = assay: Cytotoxicity against human HCT15 cells; assay type: cell-based; how it was run: as §3
HT-29 [30] = assay: Cytotoxicity against human HT-29 cells; assay type: cell-based; how it was run: as §3
SF-539 [31] = assay: Cytotoxicity against human SF539 cells; assay type: cell-based; how it was run: as §3
SNB-75 = assay: Cytotoxicity against human SNB75 cells; assay type: cell-based; how it was run: as §4
LOX IMVI = assay: Cytotoxicity against human LOXIMVI cells; assay type: cell-based
Malme-3M [32] = assay: Cytotoxicity against human MALME-3M cells; assay type: cell-based; how it was run: as §3
M14 [33] = assay: Cytotoxicity against human M14 cells; assay type: cell-based
SK-MEL-2 = assay: Cytotoxicity against human SK-MEL-2 cells; assay type: cell-based; how it was run: as §3
UACC-62 [34] = assay: Cytotoxicity against human UACC62 cells; assay type: cell-based; how it was run: as §4
IGROV-1 [35] = assay: Cytotoxicity against human IGROV1 cells; assay type: cell-based
SK-OV-3 [36] = assay: Cytotoxicity against human SKOV3 cells; assay type: cell-based
786-0 = assay: Cytotoxicity against human 786-0 cells; assay type: cell-based
ACHN [37] = assay: Cytotoxicity against human ACHN cells; assay type: cell-based
CAKI-1 = assay: Cytotoxicity against human Caki1 cells; assay type: cell-based
RXF 393 = assay: Cytotoxicity against human RXF393 cells; assay type: cell-based; how it was run: as §3
SN12C = assay: Cytotoxicity against human SN12C cells; assay type: cell-based; how it was run: as §4
DU-145 = assay: Cytotoxicity against human DU145 cells; assay type: cell-based; how it was run: as §3
MCF7 [38] = assay: Cytotoxicity against human MCF7 cells; assay type: cell-based
[39] = Cytotoxicity against human Hs 578T cells; assay type: cell-based
BT-549 [40] = assay: Cytotoxicity against human BT549 cells; assay type: cell-based
T47D = assay: Cytotoxicity against human T47D cells; assay type: cell-based; how it was run: as §4

O=C(/C=C/c1cn(C(/C=C/c2ccccc2)Cc2ccccc2)nn1)NO (stereo not given) showed an IC50 (Histone deacetylase) of 77 nM, a GI50 (MOLT-4 [1]) of 493 nM and a GI50 (RPMI-8226 [2]) of 743 nM. The GI50 (SR [3]) was 624 nM, the GI50 (EKVX [4]) was 1460 nM and the GI50 (HOP-62 [5]) was 1440 nM. For the same compound, the GI50 (NCI-H226 [6]) was 2440 nM, the GI50 (NCI-H23 [7]) was 1510 nM and the GI50 (NCI-H322M) was 1370 nM. It also gave a GI50 (NCI-H460 [8]) of 1040 nM, a GI50 (NCI-H522 [9]) of 386 nM and a GI50 (HT-29 [10]) of 547 nM. The GI50 (KM12) was 1930 nM, the GI50 (SF-268) was 1220 nM and the GI50 (SF-295) was 291 nM. It also gave a GI50 (SF-539 [11]) of 1140 nM, a GI50 (U-251) of 948 nM and a GI50 (Malme-3M [12]) of 305 nM. For the same compound, the GI50 (M14 [13]) was 1180 nM, the GI50 (MDA-MB-435) was 866 nM and the GI50 (SK-MEL-5) was 879 nM. The GI50 (UACC-62 [14]) was 898 nM, the GI50 (IGROV-1 [15]) was 836 nM and the GI50 (OVCAR-3) was 1160 nM. The GI50 (OVCAR-5) was 426 nM, the GI50 (SK-OV-3 [16]) was 1980 nM and the GI50 (ACHN [17]) was 1230 nM. It also gave a GI50 (PC-3) of 1520 nM, a GI50 (MCF7 [18]) of 1210 nM and a GI50 (MDA-MB-231) of 2210 nM. The GI50 [19] was 934 nM, the GI50 (BT-549 [20]) was 1620 nM and the LC50 (HL-60(TB)) was greater than 100000 nM. The LC50 (K562) was greater than 100000 nM, the LC50 (MOLT-4 [21]) was greater than 100000 nM and the LC50 (RPMI-8226 [22]) was greater than 100000 nM. It also gave an LC50 (SR [23]) greater than 100000 nM, an LC50 (A549) of 64600 nM and an LC50 (EKVX [24]) of 87400 nM. It also gave an LC50 (HOP-62 [25]) of 18300 nM, an LC50 (NCI-H226 [26]) of 46800 nM and an LC50 (NCI-H23 [27]) of 8680 nM. It also gave an LC50 (NCI-H460 [28]) of 27200 nM, an LC50 (NCI-H522 [29]) of 6360 nM and an LC50 (HCT-15) of 74500 nM. It also gave an LC50 (HT-29 [30]) greater than 100000 nM, an LC50 (SF-539 [31]) of 6910 nM and an LC50 (SNB-75) of 9830 nM. The LC50 (LOX IMVI) was 4620 nM, the LC50 (Malme-3M [32]) was 28600 nM and the LC50 (M14 [33]) was 16500 nM. The LC50 (SK-MEL-2) was 49200 nM, the LC50 (UACC-62 [34]) was 6340 nM and the LC50 (IGROV-1 [35]) was 8180 nM. For the same compound, the LC50 (SK-OV-3 [36]) was 13300 nM, the LC50 (786-0) was 6450 nM and the LC50 (ACHN [37]) was 13700 nM. It also gave an LC50 (CAKI-1) of 6250 nM, an LC50 (RXF 393) of 7610 nM and an LC50 (SN12C) greater than 100000 nM. It also gave an LC50 (DU-145) of 46300 nM, an LC50 (MCF7 [38]) of 93200 nM and an LC50 [39] of 74600 nM. The LC50 (BT-549 [40]) was greater than 100000 nM and the LC50 (T47D) was 61700 nM.

Source: ChEMBL document CHEMBL1806473, “Structure-based optimization of click-based histone deacetylase inhibitors” (Eur J Med Chem, 2011)
